Test results published in ChEMBL document CHEMBL3425455, “Short Hydrophobic Peptides with Cyclic Constraints Are Potent Glucagon-like Peptide-1 Receptor (GLP-1R) Agonists” (J Med Chem, 2015).
Positions of bridges follow the written chain, without caps; N, C: chain ends. Non-standard residues stand in square brackets, D forms with d. Residues, ends and D or L forms follow the SMILES beside them. Bip(2'-Et-4'-OMe) = CCc1cc(OC)ccc1-c1ccc(C[C@H](N)C(=O)O)cc1; Bip(2'-Me) = Cc1ccccc1-c1ccc(C[C@H](N)C(=O)O)cc1; αMePhe(2,6-F2) = C[C@](N)(Cc1c(F)cccc1F)C(=O)O; Tyr(3-I) = N[C@@H](Cc1ccc(O)c(I)c1)C(=O)O; αMePhe(2-F) = C[C@](N)(Cc1ccccc1F)C(=O)O; hhPhe = N[C@@H](CCCc1ccccc1)C(=O)O; Aad = N[C@@H](CCCC(=O)O)C(=O)O; Aib = CC(C)(N)C(=O)O

Experiments:
[1] = target: T1, Glucagon-like peptide 1 receptor (Homo sapiens, UniProt P43220); assay: Agonist activity at human GLP-1R expressed in CHO cells assessed as cAMP accumulation incubated for 30 mins; format: functional, cell-based
T1 sequence (P43220 whole entry): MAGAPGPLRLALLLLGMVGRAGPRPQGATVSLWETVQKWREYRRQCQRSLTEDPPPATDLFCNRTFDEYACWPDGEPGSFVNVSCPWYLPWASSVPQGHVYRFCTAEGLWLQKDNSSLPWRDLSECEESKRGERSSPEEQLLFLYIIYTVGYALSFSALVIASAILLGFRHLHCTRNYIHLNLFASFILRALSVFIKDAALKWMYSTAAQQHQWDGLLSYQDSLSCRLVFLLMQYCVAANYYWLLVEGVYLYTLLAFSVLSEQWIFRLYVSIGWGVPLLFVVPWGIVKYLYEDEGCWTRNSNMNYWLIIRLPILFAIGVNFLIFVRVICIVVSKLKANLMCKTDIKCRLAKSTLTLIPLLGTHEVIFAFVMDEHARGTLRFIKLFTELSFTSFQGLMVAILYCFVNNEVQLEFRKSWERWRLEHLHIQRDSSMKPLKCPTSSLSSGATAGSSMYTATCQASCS
Summary of the method: (§1)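 CHO cells stably expressing human GLP-1R, grown in DMEM/F12 with GlutaMAX, PenStrep and Geneticin, were lifted and resuspended in HBSS with 5.56 mM glucose, 0.1% BSA, 0.5 mM IBMX, 5 mM HEPES (final). 1000 cells/well were exposed to compound (10 μM to 100 fM) for 30 min at room temperature. After lysis with tracer/ULight reagents (2 h, room temperature), cAMP was read by LANCE Ultra TR-FRET. Values are geometric means with standard error.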

[2] = target: T1, Glucagon-like peptide 1 receptor; assay: Agonist activity at human GLP-1R expressed in CHO cells assessed as cAMP accumulation incubated for 30 mins relative to GLP1; format: functional, cell-based; summary of the method: as §1
[3] = target: T1, Glucagon-like peptide 1 receptor; assay: Displacement of [125I]-18 from human GLP-1R expressed in CHO cell membranes incubated for 120 mins by scintillation counting based radioligand binding assay
[4] = target: T1, Glucagon-like peptide 1 receptor; assay: Ratio of Ki for displacement of [125I]-18 from human GLP-1R expressed in CHO cell membranes by scintillation counting based radioligand binding assay to EC50 for Agonist activity at human GLP-1R expressed in CHO cells assessed as cAMP accumulation

Row | Structure (SMILES) | EC50 [1] [nM] | Activity [2] [%] | Ki [3] [nM] | Ratio [4]
1 | CCc1cc(OC)ccc1-c1ccc(C[C@H](NC(=O)[C@H](CC(=O)O)NC(=O)[C@H](CO)NC(=O)[C@@H](NC(=O)[C@](C)(Cc2ccccc2F)NC(=O)[C@@H]2CSSC[C@H](NC(=O)[C@@H](N)Cc3cnc[nH]3)C(=O)N[C@@H](CCC(=O)O)C(=O)NCC(=O)N2)[C@@H](C)O)C(=O)N[C@@H](CCCc2ccccc2)C(N)=O)cc1 | 670 | > 85 | > 3100 | –
2 | CCc1cc(OC)ccc1-c1ccc(C[C@H](NC(=O)[C@@H]2CCCCNC(=O)CC[C@H](NC(=O)CNC(=O)[C@H](CCC(=O)O)NC(=O)C(C)(C)NC(=O)[C@@H](N)Cc3cnc[nH]3)C(=O)N[C@@](C)(Cc3ccccc3F)C(=O)N[C@@H]([C@@H](C)O)C(=O)N[C@@H](CO)C(=O)N2)C(=O)N[C@@H](CCCc2ccccc2)C(N)=O)cc1 (H-H[Aib]EGE[αMePhe(2-F)]TSK[Bip(2'-Et-4'-OMe)][hhPhe]-NH2; lactam 5-9) | 430 | > 85 | 320 | –
3 | CCc1cc(OC)ccc1-c1ccc(C[C@H](NC(=O)[C@H](CC(=O)O)NC(=O)[C@H](CO)NC(=O)[C@@H](NC(=O)[C@](C)(Cc2ccccc2F)NC(=O)[C@H]2CSSCC[C@@H](NC(=O)[C@@H](N)Cc3cnc[nH]3)C(=O)N[C@@H](CCC(=O)O)C(=O)NCC(=O)N2)[C@@H](C)O)C(=O)N[C@@H](CCCc2ccccc2)C(N)=O)cc1 | 110 | > 85 | 4800 | 43
4 | CCc1cc(OC)ccc1-c1ccc(C[C@H](NC(=O)[C@H](CC(=O)O)NC(=O)[C@H](CO)NC(=O)[C@@H](NC(=O)[C@](C)(Cc2ccccc2F)NC(=O)[C@H]2CSSCC[C@H](NC(=O)[C@@H](N)Cc3cnc[nH]3)C(=O)N[C@@H](CCC(=O)O)C(=O)NCC(=O)N2)[C@@H](C)O)C(=O)N[C@@H](CCCc2ccccc2)C(N)=O)cc1 | 730 | > 85 | > 8000 | –
5 | CCc1cc(OC)ccc1-c1ccc(C[C@H](NC(=O)[C@H](CC(=O)O)NC(=O)[C@H](CO)NC(=O)[C@@H](NC(=O)[C@](C)(Cc2ccccc2F)NC(=O)[C@@H]2CSSC[C@@H](NC(=O)[C@@H](N)Cc3cnc[nH]3)C(=O)N[C@@H](CCC(=O)O)C(=O)NCC(=O)N2)[C@@H](C)O)C(=O)N[C@@H](CCCc2ccccc2)C(N)=O)cc1 | 600 | > 85 | 2400 | –
6 | CCc1cc(OC)ccc1-c1ccc(C[C@H](NC(=O)[C@H](CC(=O)O)NC(=O)[C@H](CO)NC(=O)[C@@H](NC(=O)[C@](C)(Cc2ccccc2F)NC(=O)[C@H]2CCSSCC[C@H](NC(=O)[C@@H](N)Cc3cnc[nH]3)C(=O)N[C@@H](CCC(=O)O)C(=O)NCC(=O)N2)[C@@H](C)O)C(=O)N[C@@H](CCCc2ccccc2)C(N)=O)cc1 | 1.8 | > 85 | 130 | –
7 | CCc1cc(OC)ccc1-c1ccc(C[C@H](NC(=O)[C@H](CC(=O)O)NC(=O)[C@H](CO)NC(=O)[C@@H](NC(=O)[C@](C)(Cc2ccccc2F)NC(=O)[C@@H]2CCSSCC[C@H](NC(=O)[C@@H](N)Cc3cnc[nH]3)C(=O)N[C@@H](CCC(=O)O)C(=O)NCC(=O)N2)[C@@H](C)O)C(=O)N[C@@H](CCCc2ccccc2)C(N)=O)cc1 | 390 | > 85 | 3000 | –
8 | CCc1cc(OC)ccc1-c1ccc(C[C@H](NC(=O)[C@H](CC(=O)O)NC(=O)[C@H](CO)NC(=O)[C@@H](NC(=O)[C@](C)(Cc2ccccc2F)NC(=O)[C@@H](NC(=O)CNC(=O)[C@H](CCC(=O)O)NC(=O)C(C)(C)NC(=O)[C@@H](N)Cc2cnc[nH]2)[C@@H](C)O)[C@@H](C)O)C(=O)N[C@@H](CCCc2ccccc2)C(N)=O)cc1 (H-H[Aib]EGT[αMePhe(2-F)]TSD[Bip(2'-Et-4'-OMe)][hhPhe]-NH2) | 0.12 | > 85 | 0.57 | 3.5
9 | CCc1cc(OC)ccc1-c1ccc(C[C@H](NC(=O)[C@H](CC(=O)O)NC(=O)[C@H](CO)NC(=O)[C@@H](NC(=O)[C@](C)(Cc2ccccc2F)NC(=O)[C@H]2CCSSC[C@H](NC(=O)[C@@H](N)Cc3cnc[nH]3)C(=O)N[C@@H](CCC(=O)O)C(=O)NCC(=O)N2)[C@@H](C)O)C(=O)N[C@@H](CCCc2ccccc2)C(N)=O)cc1 | 190 | > 85 | 980 | –
10 | CCc1cc(OC)ccc1-c1ccc(C[C@H](NC(=O)[C@H](CC(=O)O)NC(=O)[C@H](CO)NC(=O)[C@@H](NC(=O)[C@](C)(Cc2ccccc2F)NC(=O)[C@@H](NC(=O)CNC(=O)[C@H](CCC(=O)O)NC(=O)C(C)(C)NC(=O)[C@@H](N)Cc2cnc[nH]2)[C@@H](C)O)[C@@H](C)O)C(=O)N[C@@H](Cc2ccc(O)c(I)c2)C(N)=O)cc1 (H-H[Aib]EGT[αMePhe(2-F)]TSD[Bip(2'-Et-4'-OMe)][Tyr(3-I)]-NH2) | 0.045 | > 85 | 6 | –
11 | CCc1cc(OC)ccc1-c1ccc(C[C@H](NC(=O)[C@H](CC(=O)O)NC(=O)[C@H](CO)NC(=O)[C@@H](NC(=O)[C@](C)(Cc2ccccc2F)NC(=O)[C@@H]2CCSSCC[C@@H](NC(=O)[C@@H](N)Cc3cnc[nH]3)C(=O)N[C@@H](CCC(=O)O)C(=O)NCC(=O)N2)[C@@H](C)O)C(=O)N[C@@H](CCCc2ccccc2)C(N)=O)cc1 | 200 | > 85 | 1700 | –
12 | CCc1cc(OC)ccc1-c1ccc(C[C@H](NC(=O)[C@H](CC(=O)O)NC(=O)[C@H](CO)NC(=O)[C@@H](NC(=O)[C@](C)(Cc2ccccc2F)NC(=O)[C@H]2CCSSC[C@@H](NC(=O)[C@@H](N)Cc3cnc[nH]3)C(=O)N[C@@H](CCC(=O)O)C(=O)NCC(=O)N2)[C@@H](C)O)C(=O)N[C@@H](CCCc2ccccc2)C(N)=O)cc1 | 81 | > 85 | 550 | –
13 | CCc1cc(OC)ccc1-c1ccc(C[C@H](NC(=O)[C@@H]2CCC(=O)NCCCC[C@H](NC(=O)CNC(=O)[C@H](CCC(=O)O)NC(=O)C(C)(C)NC(=O)[C@@H](N)Cc3cnc[nH]3)C(=O)N[C@@](C)(Cc3ccccc3F)C(=O)N[C@@H]([C@@H](C)O)C(=O)N[C@@H](CO)C(=O)N2)C(=O)N[C@@H](CCCc2ccccc2)C(N)=O)cc1 (H-H[Aib]EGK[αMePhe(2-F)]TSE[Bip(2'-Et-4'-OMe)][hhPhe]-NH2; lactam 5-9) | 10 | > 85 | 17 | –
14 | CCc1cc(OC)ccc1-c1ccc(C[C@H](NC(=O)[C@@H]2CC(=O)NCCCC[C@H](NC(=O)CNC(=O)[C@H](CCC(=O)O)NC(=O)C(C)(C)NC(=O)[C@@H](N)Cc3cnc[nH]3)C(=O)N[C@@](C)(Cc3ccccc3F)C(=O)N[C@@H]([C@@H](C)O)C(=O)N[C@@H](CO)C(=O)N2)C(=O)N[C@@H](CCCc2ccccc2)C(N)=O)cc1 (H-H[Aib]EGK[αMePhe(2-F)]TSD[Bip(2'-Et-4'-OMe)][hhPhe]-NH2; lactam 5-9) | 68 | > 85 | 59 | –
15 | CCc1cc(OC)ccc1-c1ccc(C[C@H](NC(=O)[C@H](CC(=O)O)NC(=O)[C@H](CO)NC(=O)[C@@H](NC(=O)[C@](C)(Cc2c(F)cccc2F)NC(=O)[C@@H](NC(=O)CNC(=O)[C@H](CCC(=O)O)NC(=O)C(C)(C)NC(=O)[C@@H](N)Cc2cnc[nH]2)[C@@H](C)O)[C@@H](C)O)C(=O)N[C@@H](Cc2ccc(-c3ccccc3C)cc2)C(N)=O)cc1 (H-H[Aib]EGT[αMePhe(2,6-F2)]TSD[Bip(2'-Et-4'-OMe)][Bip(2'-Me)]-NH2) | 0.19 | > 85 | 0.66 | 3.5
16 | CCc1cc(OC)ccc1-c1ccc(C[C@H](NC(=O)[C@H](CC(=O)O)NC(=O)[C@H](CO)NC(=O)[C@@H](NC(=O)[C@](C)(Cc2ccccc2F)NC(=O)[C@H]2CCSSCC[C@@H](NC(=O)[C@@H](N)Cc3cnc[nH]3)C(=O)N[C@@H](CCC(=O)O)C(=O)NCC(=O)N2)[C@@H](C)O)C(=O)N[C@@H](CCCc2ccccc2)C(N)=O)cc1 | 0.73 | > 85 | 41 | –
17 | CCc1cc(OC)ccc1-c1ccc(C[C@H](NC(=O)[C@@H]2CCCC(=O)NCCCC[C@H](NC(=O)CNC(=O)[C@H](CCC(=O)O)NC(=O)C(C)(C)NC(=O)[C@@H](N)Cc3cnc[nH]3)C(=O)N[C@@](C)(Cc3ccccc3F)C(=O)N[C@@H]([C@@H](C)O)C(=O)N[C@@H](CO)C(=O)N2)C(=O)N[C@@H](CCCc2ccccc2)C(N)=O)cc1 (H-H[Aib]EGK[αMePhe(2-F)]TS[Aad][Bip(2'-Et-4'-OMe)][hhPhe]-NH2; lactam 5-9) | 95 | > 85 | 300 | –
18 | CCc1cc(OC)ccc1-c1ccc(C[C@H](NC(=O)[C@@H]2CCCCNC(=O)C[C@H](NC(=O)CNC(=O)[C@H](CCC(=O)O)NC(=O)C(C)(C)NC(=O)[C@@H](N)Cc3cnc[nH]3)C(=O)N[C@@](C)(Cc3ccccc3F)C(=O)N[C@@H]([C@@H](C)O)C(=O)N[C@@H](CO)C(=O)N2)C(=O)N[C@@H](CCCc2ccccc2)C(N)=O)cc1 (H-H[Aib]EGD[αMePhe(2-F)]TSK[Bip(2'-Et-4'-OMe)][hhPhe]-NH2; lactam 5-9) | 320 | > 85 | 1200 | –
